The source made the active and inactive calls. The calls are words filed in the database; no cut-off is given here. A value given as a limit tells only on which side of the number the result lay.

Assay [1] is described as follows: Cytotoxicity against human renal cancer cells after 48 hrs. To be noted: Cancer cell lines. It is filed as functional.
Assay [2] can be described thus: Cytotoxicity against human prostate cancer cells after 48 hrs. In kind it is functional. As to conditions: Cancer cell lines; for CC50: read-out: LC50 (the source's name). Summed up: (§1)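 NCI 60-cell panel, values averaged per subpanel. Compounds were dissolved in DMSO and first screened at a single 10⁻⁵ M dose. Active ones then went to five concentrations at ten-fold dilutions, top 10⁻⁴ M (10⁻³ M for some), with 48 h exposure.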

The nature of assay [3]: Cytotoxicity against human NSCLC cells after 48 hrs. It is filed as functional. As to conditions: for CC50: read-out: LC50 (the source's name). An outline of the steps: as §1
Assay [4] is described as follows: Inhibition of bovine brain tubulin assembly after 20 mins.
The nature of assay [5]: Cytotoxicity against human colon cancer cells after 48 hrs. It is filed as functional. As to conditions: Cancer cell lines. Summed up:
as §1

A short description of assay [6]: Cytotoxicity against human leukemia cells after 48 hrs. In kind it is functional. To be noted: Leukemia cell; for CC50: read-out: LC50 (the source's name).
Assay [7] can be described thus: Cytotoxicity against human melanoma cells after 48 hrs. As to conditions: Melanoma cell; for CC50: read-out: LC50 (the source's name). In kind it is functional.
The nature of assay [8]: Cytotoxicity against human ovarian cancer cells after 48 hrs. It is filed as functional. To be noted: Cancer cell lines; for CC50: read-out: LC50 (the source's name). Summed up:
as §1

Assay [9] in a line: Cytotoxicity against human CNS cancer cells after 48 hrs. As to conditions: Cancer cell lines. It is filed as functional. An outline of the steps: as §1
Assay [10] in a line: Cytotoxicity against human breast cancer cells after 48 hrs. It is filed as functional. To be noted: Cancer cell lines. An outline of the steps:
as §1

Another assay has as its system B1647. Nature of the assay: Cytotoxicity against human B1647 cells at 5 to 10 uM after 24 hrs by MTT assay. In kind it is functional, cell-based. An outline of the steps: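 B1647 human AML cells grown in IMDM with 5% human serum (37 °C, 5% CO2); 10⁶ cells per well in 1 mL exposed to 5 or 10 µM compound (DMSO) for 24 h. MTT 0.5 mg/mL added for 4 h at 37 °C, formazan dissolved overnight in 10% SDS/0.01 M HCl, A570 read. Four independent experiments.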

`COc1ccc(CN2C(=O)/C(=C\c3cc(OC)c(OC)c(OC)c3)c3ccccc32)cc1`: the GI50 was 2 µM in [1]; 2.7 µM in assay [2]; 2 µM in [3]; 1.8 µM in [5]; 2.2 µM in [6]; 1.7 µM in [7]. Also, the GI50 came to 2.6 µM in assay [8], 2.5 µM in assay [9] and 2.3 µM in assay [10]. The LC50 in assay [1] amounted to 45.7 µM; in assay [5], 8.3 µM; in [9], 26.3 µM; in assay [10] it was 93.3 µM. Further, the TGI in assay [2] was 26.3 µM; in [6], 27.5 µM; in assay [8] it was 21.4 µM; in assay [9], 10.5 µM; in [10] it was 17.4 µM. The CC50 in assay [3] worked out at 38.9 µM; in [7] it was 19.5 µM; in [8], 67.6 µM. For the same molecule, in [4], the half-maximal inhibitory concentration (IC50) is more than 20 µM.
As for `COc1cc(/C=C2\C(=O)N(C)c3ccc(Cl)cc32)cc(OC)c1OC`, the GI50 in assay [1] came out at 4.7 µM; in assay [2], 3.2 µM; in assay [3] it was 7.4 µM; in [5] it was 4 µM; in assay [6] it was 2.3 µM; in assay [7], 5 µM. Besides, the concentration for 50% growth inhibition (GI50) in assay [8] was 5.9 µM; in assay [9], 4.3 µM; in [10], 3.7 µM. Also, the figures for the 50% lethal concentration (LC50) in [1], in [5] and in [9] were 85.1 µM, 67.6 µM and 81.3 µM, respectively. Also, the TGI in assay [2] came out at 11.2 µM; in assay [3], 28.2 µM; in assay [5], 18.2 µM; in assay [6], 14.4 µM; in [8] it was 36.3 µM; in assay [9] it was 24.5 µM. In [10], this molecule registered a TGI of 17.4 µM. The CC50 in assay [3] amounted to 85.1 µM; in [6], 67.6 µM; in assay [7], 69.2 µM; in assay [8], 93.3 µM. The same molecule registered an IC50 in assay [4] of more than 20 µM.
Regarding `COc1cc(/C=C2\C(=O)Nc3ccc(N(C)C)cc32)cc(OC)c1OC`, the GI50 was 3.8 µM in assay [1]; 2.5 µM in [2]; 4.2 µM in assay [3]; 2.4 µM in assay [5]; 1.1 µM in assay [6]; 3.5 µM in [7]. The results for the GI50 in assay [8], in assay [9] and in assay [10] were 3.2 µM, 2.9 µM and 2.1 µM, respectively. In addition, the LC50 turned out to be 83.2 µM in [1], 81.3 µM in [5] and 81.3 µM in [9]. The TGI amounted to 43.6 µM in assay [2]; 41.7 µM in assay [3]; 34.7 µM in assay [5]; 42.7 µM in assay [7]; 25.1 µM in assay [9]; 37.1 µM in assay [10]. Besides, the IC50 in assay [4] is more than 20 µM. Moreover, in the assay on B1647, the outcome was Active. The CC50 in assay [6] and in [8] was 81.3 µM each time.
As for `COc1cc(/C=C2/C(=O)N(C)c3ccc(O)cc32)cc(OC)c1OC`, the GI50 in assay [1] was determined as 5.7 µM; in assay [2] it was 2.8 µM; in assay [3], 6.3 µM; in assay [5], 4.3 µM; in [6], 2.2 µM; in [7] it was 4.9 µM. The GI50 turned out to be 5.5 µM in assay [8], 4.3 µM in assay [9] and 3.2 µM in assay [10]. The LC50 in assay [1] is 70.8 µM; in assay [5] it was 47.9 µM; in [9], 53.7 µM; in assay [10], 61.7 µM. In addition, the TGI was found to be 22.4 µM in assay [1]; 24.6 µM in assay [3]; 18.2 µM in [5]; 16.2 µM in assay [7]; 26.3 µM in [8]; 15.1 µM in assay [10]. Further, the CC50 in assay [2] came out at 22.9 µM; in [3], 77.6 µM; in assay [6], 81.3 µM; in [7], 43.6 µM; in [8] it was 79.4 µM. Further, the IC50 in assay [4] is more than 20 µM.
Take `COc1cc(/C=C2\C(=O)Nc3cc(Cl)ccc32)cc(OC)c1OC`: the GI50 in [1] came to 1.6 µM; in assay [2], 1.5 µM; in assay [3] it was 2 µM; in [5], 0.8 µM; in [6], 0.5 µM; in [7] it was 1.9 µM. Moreover, the GI50 in [8] amounted to 1.9 µM; in [9] it was 1.6 µM; in assay [10], 0.8 µM. The LC50 was 14.1 µM in assay [1], 22.9 µM in assay [5], 18.6 µM in [9] and 31.6 µM in assay [10]. Besides, the CC50 in [2] stood at 17 µM; in assay [3], 29.5 µM; in assay [6], 56.2 µM; in assay [7], 19 µM; in [8] it was 17.4 µM. In assay [4], this molecule came in with an IC50 of 15 µM.
Turning to `COc1ccc2c(c1)/C(=C\c1cc(OC)c(OC)c(OC)c1)C(=O)N2C`, the GI50 in assay [1] was 3.2 µM; in assay [2], 2.6 µM; in assay [3], 3.7 µM; in assay [5] it was 2.6 µM; in assay [6], 1.4 µM; in [7], 3.1 µM. Besides, the values for the GI50 in assay [8], in assay [9] and in assay [10] were 3.5 µM, 2.4 µM and 2.7 µM, respectively. Besides, the TGI amounted to 46.8 µM in assay [3], 16.6 µM in [5], 28.2 µM in [8] and 14.1 µM in assay [9]. The CC50 was determined as 83.2 µM in assay [3], 87.1 µM in assay [6] and 85.1 µM in [7]. This molecule yielded an IC50 in assay [4] of more than 20 µM. The same molecule registered a 50% lethal concentration (LC50) in assay [5] of 63.1 µM.
Take `COc1ccc(CN2C(=O)/C(=C/c3cc(OC)c(OC)c(OC)c3)c3cc(OC)ccc32)cc1`: the GI50 in assay [1] was determined as 2.4 µM; in [2], 3.2 µM; in [3], 2.3 µM; in assay [5], 1.9 µM; in [6], 2.7 µM; in assay [7], 2.1 µM. The GI50 is 2.4 µM in [8], 2.2 µM in assay [9] and 2.6 µM in assay [10]. Besides, the LC50 is 28.8 µM in assay [1], 7.9 µM in [5], 33.9 µM in assay [9] and 79.4 µM in assay [10]. The TGI in [2] stood at 14.1 µM; in assay [3], 11.2 µM; in assay [6], 27.5 µM; in assay [10], 13.8 µM. Also, the CC50 was 83.2 µM in [2], 33.1 µM in assay [3], 23.4 µM in assay [7] and 50.1 µM in assay [8]. The same molecule gave an IC50 in [4] of more than 20 µM.
For the molecule `COc1cc(/C=C2\C(=O)Nc3c(Cl)ccc(Cl)c32)cc(OC)c1OC`, the result in the assay on B1647 was Active.
Take `COc1ccc(OC)c2c1NC(=O)/C2=C\c1cc(OC)c(OC)c(OC)c1`: the GI50 turned out to be 4.5 µM in assay [1]; 4.3 µM in assay [2]; 7.1 µM in assay [3]; 4 µM in [5]; 2.6 µM in [6]; 5.2 µM in [7]. The GI50 in assay [8] came to 4.6 µM; in assay [9], 5.5 µM; in assay [10], 2.2 µM. Further, the LC50 in assay [1] was 54.9 µM; in [5] it was 41.7 µM; in assay [9], 54.9 µM; in assay [10], 64.6 µM. Moreover, the TGI in assay [1] came out at 18.6 µM; in assay [2], 22.9 µM; in assay [3], 25.1 µM; in [5] it was 15.5 µM; in assay [6] it was 14.1 µM; in [7], 18.6 µM. Moreover, the TGI in assay [8] amounted to 23.4 µM; in [9], 20.4 µM. For the same molecule, the CC50 amounted to 58.9 µM in [2]; 74.1 µM in [3]; 79.4 µM in assay [6]; 44.7 µM in [7]; 77.6 µM in [8]. Further, in [4], the IC50 is more than 20 µM.
Consider `COc1cc(/C=C2\C(=O)Nc3cc(OC(F)(F)F)ccc32)cc(OC)c1OC`, for which the GI50 in assay [1] was 3.3 µM; in assay [2], 4.6 µM; in assay [3], 2.9 µM; in assay [5], 2.8 µM; in assay [6], 2.3 µM; in assay [7] it was 2.6 µM. In addition, the GI50 in assay [8] was 2.9 µM; in assay [9], 2.6 µM; in [10] it was 2.1 µM. In addition, the LC50 in [1] amounted to 34.7 µM; in assay [5], 37.1 µM; in [9], 33.9 µM; in [10], 60.3 µM. Also, the TGI in [1] was 12.6 µM; in assay [2] it was 29.5 µM; in assay [3] it was 14.1 µM; in assay [5], 10.2 µM; in assay [6] it was 27.5 µM; in assay [7], 10.7 µM. The molecule also displayed a TGI in [8] of 11.2 µM. The CC50 came to 83.2 µM in [2], 51.3 µM in assay [3], 44.7 µM in [7] and 49 µM in assay [8]. Moreover, the IC50 in assay [4] is more than 20 µM.
For `CC[C@]1(O)C[C@H]2CN(CCc3c([nH]c4ccccc34)[C@@](C(=O)OC)(c3cc4c(cc3OC)N(C=O)[C@H]3[C@@](O)(C(=O)OC)[C@H](OC(C)=O)[C@]5(CC)C=CCN6CC[C@]43[C@@H]65)C2)C1` [VINCRISTINE], the figures for the CC50 in assay [2], in [6] and in [8] were 316 µM, 631 µM and 316 µM, respectively.

The term GI50 denotes the concentration at which growth is held to half of that of the control. Read a high GI50 as lower sensitivity of the cells. Usually LC50 stands for the concentration that kills 50% of the test population. A high value points to lower toxicity. Usually TGI stands for the concentration giving total growth inhibition. A high value points to lower sensitivity of the cells. The term IC50 denotes the concentration at which inhibition is half-maximal. The low end stands for greater potency, the high end for weaker potency.

Values taken from ChEMBL document CHEMBL2385029, “Cytotoxic activities of substituted 3-(3,4,5-trimethoxybenzylidene)-1,3-dihydroindol-2-ones and studies on their mechanisms of action” (Eur J Med Chem, 2013).
